Test results taken from ChEMBL document CHEMBL4699420, “Pyrazolyl-pyrimidones inhibit the function of human solute carrier protein SLC11A2 (hDMT1) by metal chelation” (RSC Med Chem, 2020).
Blank lines part the entries; values can stand above or below the molecule they belong to. Activity calls are given as the source filed them. No cut-off for these calls is given here.

Key:
HEK293T [1] = experiment: (§1) Metal chelating activity assessed as inhibition of human DMT1 expressed in HEK293T cells by measuring inhibition of radiolabeled 55Fe2+ uptake at 10 uM preincubated with compound for 5 mins followed by incubation with Fe2+ and radiolabeled 55Fe2+ for 15 mins at extracellular pH of 5.5 by scintillation counting analysis; type: cell-based; settings: time 20.0 min
Outline: (§2)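 HEK293T cells were seeded 30,000/well and transiently transfected with DsRED-hDMT1 by Lipofectamine 24 h later; assays ran the next day. After a wash in uptake solution, cells got a 5 min compound preincubation, then 15 min RT uptake in pH 5.5 uptake solution with 100 μM ascorbate, Fe²⁺ and ⁵⁵Fe²⁺ (0.5 μCi/mL). An ice-cold pH 7.5 wash followed, then scintillation counting, with cpm converted to influx rates.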

[2] = Metal chelating activity assessed as compound-Fe2+ complex formation by measuring precipitation at 10 uM incubated with radilolabeled-55Fe2+ for 15 mins in aqueous buffer of pH 7.4 by scintillation counting analysis
Outline: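 Uptake solution (pH 7.4) with 1 μM Fe2+, 100 μM ascorbic acid, 0.5 μCi/mL 55Fe2+ and 10 μM compound, incubated 15 min at RT in polypropylene tubes. Aliquots taken in quadruplicate for scintillation counting of remaining 55Fe2+.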

HEK293T [3] = experiment: as §1, with “ZIP8” for “DMT1”, “7.4” for “5.5”; type: cell-based; settings: time 20.0 min
Outline: as §2, with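 “DsRED-hZIP8” for “DsRED-hDMT1”, “Cells” for “After a wash in uptake solution, cells”, “uptake” for “uptake in pH 5.5 uptake solution”, “ice-cold” for “ice-cold pH 7.5”, “counts” for “cpm”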

[4] = target: T1, Natural resistance-associated macrophage protein 2 (Homo sapiens) (UniProt P49281); experiment: Inhibition of human DMT1 expressed in Xenopus laevis oocytes assessed as reduction in radiolabeled 55Fe2+ uptake at 10 uM preincubated for 5 mins followed by incubation with Fe2+ and radiolabeled 55Fe2+ and measured after 10 mins by scintillation counting method relative to control; type: cell-based; settings: Oocyte, time 15.0 min
T1 sequence (whole entry): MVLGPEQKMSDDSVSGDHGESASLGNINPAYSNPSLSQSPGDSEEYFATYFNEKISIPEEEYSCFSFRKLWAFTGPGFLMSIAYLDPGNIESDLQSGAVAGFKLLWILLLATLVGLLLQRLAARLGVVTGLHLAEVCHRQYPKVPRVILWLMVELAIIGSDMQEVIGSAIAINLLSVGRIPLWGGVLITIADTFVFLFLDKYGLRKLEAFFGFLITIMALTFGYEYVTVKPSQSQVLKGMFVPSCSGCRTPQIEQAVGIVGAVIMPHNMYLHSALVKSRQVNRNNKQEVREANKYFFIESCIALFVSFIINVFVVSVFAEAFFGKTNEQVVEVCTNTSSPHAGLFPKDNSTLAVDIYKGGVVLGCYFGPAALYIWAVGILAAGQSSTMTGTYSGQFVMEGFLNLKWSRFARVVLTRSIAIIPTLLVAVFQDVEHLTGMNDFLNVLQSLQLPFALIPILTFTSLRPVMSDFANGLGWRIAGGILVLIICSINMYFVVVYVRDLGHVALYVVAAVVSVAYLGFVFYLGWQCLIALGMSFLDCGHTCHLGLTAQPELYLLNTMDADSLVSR
Outline: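 Xenopus oocytes injected with 20 ng hDMT1 cRNA, tested 3-5 days later, 10-15 oocytes per condition. 5 min RT in pH 5.5 transport medium with 10 μM compound, then 10 min with compound, 100 μM ascorbate, 1 μM Fe2+ and 0.5 μCi/mL 55Fe2+. Ice-cold rinse with 250 μM Fe2+, SDS solubilization, scintillation counting. Compound-free and non-injected oocytes run in parallel.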

[5] = target: T1, Natural resistance-associated macrophage protein 2 (Homo sapiens); experiment: Inhibition of human DMT1 expressed in HEK293T cells by measuring inhibition of radiolabeled 55Fe2+ uptake at 10 uM preincubated with compound for 5 mins followed by incubation with Fe2+ and radiolabeled 55Fe2+ for 15 mins at extracellular pH of 5.5 by scintillation counting analysis; type: cell-based; settings: time 20.0 min
Outline: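 HEK293T cells seeded at 30,000/well 48 h ahead and transiently transfected 24 h later with DsRED-hDMT1. After wash in uptake buffer, 5 min preincubation with compound, then 15 min at RT in pH 5.5 uptake solution with 100 μM ascorbic acid, Fe2+ and 55Fe2+ (0.5 μCi/mL). Ice-cold pH 7.5 wash, scintillation counting, cpm converted to influx rate.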

[6] = target: T2, Natural resistance-associated macrophage protein 2 (Homo sapiens, UniProt P49281); experiment: Inhibition of human DMT1 expressed in HEK293 cells assessed as inhibition of radiolabeled 55Fe2+ uptake incubated for 1 hr by microplate scintillation counting analysis; type: cell-based; settings: in the assay text read “incubated for 15 mins” for “incubated for 1 hr”
T2 sequence (P49281 whole entry): T1 sequence (whole entry)
Outline: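 HEK293 cells stably expressing DsRED-hDMT1 were cultured in DMEM with 10% FBS, 10 mM HEPES and 1 mM Na-pyruvate, and seeded 50,000/well 24 h ahead. Cells got a 5 min compound preincubation, then 15 min RT uptake at pH 5.5 with 100 μM ascorbate, Fe²⁺ and ⁵⁵Fe²⁺ (0.5 μCi/mL). After an ice-cold pH 7.5 wash, cells sat 1 h in scintillant. Counts were converted to influx rates and fitted with a 4-parameter sigmoid for IC50.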

[7] = Metal chelating activity assessed as compound-Fe2+ complex formation at 20 uM preincubated with Fe2+ for 5 mins followed by calcein challenge in aqueous buffer of pH 5.5 and measured after 5 mins by calcein quenching assay; settings: time 10.0 min
[8] = target: T2, Natural resistance-associated macrophage protein 2; experiment: Inhibition of human DMT1 expressed in Xenopus oocytes assessed as inhibition of channel currents at -50 mV holding potential by two-electrode voltage clamp assay; type: cell-based; settings: oocyte
Outline: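 Xenopus oocytes were injected with 20 ng hDMT1 cRNA and used 3–5 days later. Holding current at Vh −50 mV was recorded, low-pass filtered at 500 Hz and digitized at 5 kHz.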

[9] = Metal chelating activity assessed as compound-Cd2+ complex formation at ratio of 2:1 at 0.4 mM in aqueous buffer of pH 7.4 by isothermal titration calorimetry
Outline: (§3)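 Cadmium chloride titrated into 0.4 mM compound (from 10 mM DMSO stock) at 25 °C, stirring 750 rpm. Buffer was 20 mM HEPES/150 mM NaCl pH 7.5 or 20 mM MES/150 mM NaCl pH 5.5. First injection 0.4 μL, then 2 μL every 150 s. Buffer/DMSO control titrations run. Fit to a one-set-of-sites model, with fitting errors on KD.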

[10] = Metal chelating activity assessed as compound-Cd2+ complex formation by measuring precipitation at 0.4 mM in aqueous buffer of pH 5.5 by isothermal titration calorimetry; outline: as §3
[11] = Metal chelating activity assessed as compound-Fe2+ complex formation by UV-Vis titration based analysis
[12] = Metal chelating activity assessed as compound-Cd2+ complex formation by UV-Vis titration based analysis
[13] = as §1, with “ZIP8” for “DMT1”, “uptake” for “uptake at 10 uM”, “7.4” for “5.5”; type: cell-based; settings: HEK-293T
Outline: as §2, with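 “DsRED-hZIP8” for “DsRED-hDMT1”, “Cells” for “After a wash in uptake solution, cells”, “uptake” for “uptake in pH 5.5 uptake solution”, “ice-cold” for “ice-cold pH 7.5”, “counts” for “cpm”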

[14] = Metal chelating activity assessed as compound-Fe2+ complex formation by measuring precipitation at 10 uM incubated with radilolabeled-55Fe2+ for 15 mins in aqueous buffer of pH 7.4 by scintillation counting analysis

Structure (SMILES): Cc1cc(=O)[nH]c(-n2nc3c(c2C)CNCC3)n1
inhibition (HEK293T [1]): < 20%

Activity [2]: inactive
inhibition [4]: 100%
inhibition [5]: Active
Structure (SMILES): N=C(N)SCc1cccc2c1oc1c(CSC(=N)N)cccc12
Activity (HEK293T [3]): inactive

Structure (SMILES): Cc1cc(=O)[nH]c(-n2nc(C(C)(C)C)cc2C)n1
inhibition (HEK293T [1]): < 20%

Structure (SMILES): CCc1cc(=O)[nH]c(-n2[nH]c(C)cc2=O)n1
inhibition (HEK293T [1]): < 20%

Structure (SMILES): Cc1cc(=O)[nH]c(-n2nc(C)c(-c3ccccc3)c2C)n1
inhibition (HEK293T [1]): < 20%

Structure (SMILES): CCOC(=O)c1cnc(-n2[nH]c(C)cc2=O)[nH]c1=O
inhibition (HEK293T [1]): < 20%

Structure (SMILES): Cc1cc(=O)[nH]c(-n2[nH]c(C)c(Cc3ccccc3)c2=O)n1
inhibition (HEK293T [1]): < 20%

IC50 [6]: 7 µM
Structure (SMILES): N=C(N)SCc1cccc(CSC(=N)N)c1

Structure (SMILES): CCc1cc(=O)n(-c2nc(C)cc(=O)[nH]2)[nH]1
inhibition (HEK293T [1]): < 20%

Activity [2]: inactive
Activity [7]: inactive
Structure (SMILES): Cc1cc(O)nc(-n2nc(C)cc2C)n1
Activity (HEK293T [1]): Active
Activity (HEK293T [3]): Active

Structure (SMILES): Cc1cc(C)nc(-n2nc(C)cc2C)n1
inhibition (HEK293T [1]): < 20%

Structure (SMILES): Cc1cc(=O)[nH]c(-n2nc(-c3ccccc3)cc2C)n1
inhibition (HEK293T [1]): < 20%

IC50 [8]: Not Active
Activity [9]: Active
Activity [2]: Active
Activity [7]: Active
Activity [10]: Active
Activity [11]: inactive
Activity [12]: inactive
IC50 [13]: 1400 nM
Structure (SMILES): Cc1cc(=O)[nH]c(-n2nc3c(c2C)CCCC3)n1
Activity (HEK293T [1]): Active
Activity (HEK293T [3]): Active

Activity [2]: Active
Activity [7]: Active
Activity [14]: Active
Structure (SMILES): Cc1nn(-c2ccccn2)c(O)c1C(=O)Nc1cccc(C(F)(F)F)c1
Activity (HEK293T [1]): Active
Activity (HEK293T [3]): Active

Structure (SMILES): Cc1cc(=O)[nH]c(-n2nc(C)c(Cc3ccccc3)c2C)n1
inhibition (HEK293T [1]): < 20%

Structure (SMILES): Cc1cc(=O)[nH]c(-n2nc3c(c2C)CCC3)n1
inhibition (HEK293T [1]): < 20%

Structure (SMILES): Cc1cc(=O)[nH]c(-n2nc3c(c2C)COCC3)n1
inhibition (HEK293T [1]): < 20%

Structure (SMILES): Cc1cc(=O)[nH]c(-n2[nH]c(C)c(C(=O)Nc3cccc(C(F)(F)F)c3)c2=O)n1
inhibition (HEK293T [1]): < 20%
